Structures are written as SMILES. The source made the active and inactive calls. The rule behind the calls is not given here.

5 molecules from ChEMBL document CHEMBL1764983, “Structure-activity study to develop cationic lipid-conjugated haloperidol derivatives as a new class of anticancer therapeutics” (J Med Chem, 2011) can be followed below.

Series [1] concerns MCF7. Kind of series: Cytotoxicity against human MCF7 cells expressing sigma receptor at 0.5 to 50 uM after 48 hrs by MTT assay. The series is classed as functional, cell-based. In outline: (§1)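 MTT reduction assay. Cells grown in RPMI-1640 with 10% FBS at 37 °C, 5% CO₂, and used at 85-90% confluency. Seeded at 5000 cells/well 18-24 h ahead, then exposed continuously for 48 h in triplicate wells. Working solutions made in 10% FBS medium with DMSO ≤1%. Cells washed before MTT.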

In series [2] the test system is MDA-MB-231. Nature of the series: Cytotoxicity against human MDA-MB-231 cells expressing sigma receptor at 0.5 to 50 uM after 48 hrs by MTT assay. It is filed as functional, cell-based. In outline:
as §1
On the technique in general: Tetrazolium dyes change colour on reduction, which living cells bring about.

For series [3], the system named is HEK293. Kind of series: Induction of apoptosis in human HEK293 cells expressing sigma receptor assessed as necrotic cells using annexin V/propidium iodide staining at 5 uM after 24 hrs by flow cytometry (reference value: 0.06%). It is filed as cell-based. Conditions: hek293, 24 h. (Flow cytometry measures light scatter and fluorescence of single cells or particles in a stream.)

In series [4] the test system is HEK293. Nature of the series: Induction of apoptosis in human HEK293 cells expressing sigma receptor assessed as late apoptotic cells using annexin V/propidium iodide staining at 5 uM after 24 hrs by flow cytometry (reference value: […]). The series is classed as cell-based. Conditions: hek293, 24 h.
The subject of series [5] is HEK293. Nature of the series: Induction of apoptosis in human HEK293 cells expressing sigma receptor assessed as early apoptotic cells using annexin V/propidium iodide staining at 5 uM after 24 hrs by flow cytometry (reference value: […]). It is filed as cell-based. To be noted: hek293, 24 h.
For series [6], the system named is MCF7. Kind of series: Induction of apoptosis in human MCF7 cells expressing sigma receptor assessed as viable cells using annexin V/propidium iodide staining at 5 uM after 24 hrs by flow cytometry (reference value: 97.33%). The series is classed as functional.
Series [7] concerns MCF7. Kind of series: Induction of apoptosis in human MCF7 cells expressing sigma receptor assessed as necrotic cells using annexin V/propidium iodide staining at 5 uM after 24 hrs by flow cytometry (reference value: 0.27%). The series is classed as functional.
Series [8] concerns MCF7. Nature of the series: Induction of apoptosis in human MCF7 cells expressing sigma receptor assessed as late apoptotic cells using annexin V/propidium iodide staining at 5 uM after 24 hrs by flow cytometry (reference value: 1.48%). The series is classed as functional.
Series [9] deals with MCF7. Kind of series: Induction of apoptosis in human MCF7 cells expressing sigma receptor assessed as early apoptotic cells using annexin V/propidium iodide staining at 5 uM after 24 hrs by flow cytometry (reference value: 0.92%). The series is classed as functional.
The subject of series [10] is B16-F10. Kind of series: Induction of apoptosis in mouse B16F10 cells expressing sigma receptor assessed as necrotic cells using annexin V/propidium iodide staining at 5 uM after 24 hrs by flow cytometry (reference value: 0.25%). It is filed as functional.
The subject of series [11] is B16-F10. Kind of series: Induction of apoptosis in mouse B16F10 cells expressing sigma receptor assessed as viable cells using annexin V/propidium iodide staining at 5 uM after 24 hrs by flow cytometry (reference value: 98.30%). The series is classed as functional.
Series [12] deals with B16-F10. Nature of the series: Induction of apoptosis in mouse B16F10 cells expressing sigma receptor assessed as late apoptotic cells using annexin V/propidium iodide staining at 5 uM after 24 hrs by flow cytometry (reference value: 1.21%). It is filed as functional.
Series [13] deals with B16-F10. Kind of series: Induction of apoptosis in mouse B16F10 cells expressing sigma receptor assessed as early apoptotic cells using annexin V/propidium iodide staining at 5 uM after 24 hrs by flow cytometry (reference value: 0.92%). It is filed as functional.
In series [14] the test system is COS-1. Nature of the series: Induction of apoptosis in against african green monkey COS1 cells expressing sigma receptor assessed as necrotic cells using annexin V/propidium iodide staining at 5 uM after 24 hrs by flow cytometry (reference value: 0.08%). The series is classed as cell-based. Conditions: chlorocebus aethiops, cos-1, 24 h.
Series [15] is described as follows: Induction of apoptosis in against african green monkey COS1 cells expressing sigma receptor assessed as viable cells using annexin V/propidium iodide staining at 5 uM after 24 hrs by flow cytometry (reference value: 99.82%). It is filed as cell-based. Conditions: chlorocebus aethiops, COS-1 cells expressing sigma receptor; read-out: Activity.
Series [16] concerns COS-1. Nature of the series: Induction of apoptosis in against african green monkey COS1 cells expressing sigma receptor assessed as late apoptotic cells using annexin V/propidium iodide staining at 5 uM after 24 hrs by flow cytometry (reference value: 0.04%). It is filed as cell-based. To be noted: chlorocebus aethiops, cos-1, 24 h.
Series [17] concerns COS-1. Kind of series: Induction of apoptosis in against african green monkey COS1 cells expressing sigma receptor assessed as early apoptotic cells using annexin V/propidium iodide staining at 5 uM after 24 hrs by flow cytometry (reference value: 0.06%). It is filed as cell-based. To be noted: chlorocebus aethiops, cos-1, 24 h.
Series [18] can be described thus: Induction of apoptosis in human HEK293 cells expressing sigma receptor assessed as viable cells using annexin V/propidium iodide staining at 5 uM after 24 hrs by flow cytometry (reference value: 99.76%). It is filed as cell-based. Conditions: read-out: Activity.
Series [19] deals with B16-F10. Kind of series: Antitumor activity against mouse B16F10 cells expressing sigma receptor xenografted in C57BL6/J mouse assessed as tumor regression at 7.5 mg/kg, ip administered 5 times with gap 2 to 3 days. The series is classed as functional, organism-based. Set-up: dose 7.5 mg/kg. In outline: (§2)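 Male C57BL6/J mice, 6-8 weeks old, given 2 × 10⁵ B16F10 cells s.c. in the lower right abdomen. From day 11, groups of four mice received 7.5 mg/kg i.p. in PBS with 10% DMSO, five injections 2-3 days apart. Tumours measured three times a week; volume = 0.5ab². Tumours excised on day 23, cut as 10 μm cryosections, fixed and fluorometric TUNEL-stained.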

The subject of series [20] is B16-F10. Kind of series: Antitumor activity against mouse B16F10 cells expressing sigma receptor xenografted in C57BL6/J mouse assessed as increase of apoptotic region in tumor at 7.5 mg/kg, ip administered 5 times with gap 2 to 3 days by TUNEL assay. It is filed as functional, organism-based. Details: dose 7.5 mg/kg. A digest of the protocol:
as §2

Series [21] has as its system B16-F10. Nature of the series: Induction of apoptosis in mouse B16F10 cells expressing sigma receptor assessed as decrease of Bcl-2 protein expression at 10 uM after 24 hrs by Western blotting. The series is classed as functional, cell-based. A digest of the protocol:
(§3)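 B16F10 cells (in RPMI) and HUVEC (passages 2-3, in EBM with bullet kit minus serum) exposed to 10 μM compound or left untreated for 24 h under charcoal-stripped serum conditions. Whole-cell lysates made in cold RIPA (pH 7.4) with phosphatase/protease inhibitors and 2 mM vanadate. SDS-PAGE gradient gel, PVDF transfer, probed for caspase 3, Bax, Bcl-2, Akt, pAkt and β-actin with HRP-chemiluminescence detection.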
(In general: Immunoblotting shows a protein as a band on a membrane.)

The subject of series [22] is B16-F10. Nature of the series: Induction of apoptosis in mouse B16F10 cells expressing sigma receptor assessed as increase of Bax protein expression at 10 uM after 24 hrs by Western blotting. The series is classed as functional, cell-based. In outline:
as §3

Series [23] has as its system B16-F10. Nature of the series: Induction of apoptosis in mouse B16F10 cells expressing sigma receptor assessed as increase of Bax/Bcl-2 protein ratio at 10 uM after 24 hrs by Western blotting. It is filed as functional, cell-based. In outline: as §3
Series [24] deals with B16-F10. Nature of the series: Induction of apoptosis in mouse B16F10 cells expressing sigma receptor assessed as increase of cleaved caspase 3 expression at 10 uM after 24 hrs by Western blotting. The series is classed as functional, cell-based. In outline: as §3
The subject of series [25] is B16-F10. Nature of the series: Induction of apoptosis in mouse B16F10 cells expressing sigma receptor assessed as phosphorylated Akt level at 10 uM after 24 hrs by Western blotting. It is filed as functional, cell-based. A digest of the protocol:
as §3

Series [26] deals with HUVEC. Nature of the series: Induction of apoptosis in HUVEC assessed as increase of cleaved caspase 3 expression at 10 uM after 24 hrs by Western blotting. The series is classed as functional, cell-based. Conditions: Homo sapiens. A digest of the protocol: as §3
The test system of series [27] is HUVEC. Nature of the series: Induction of apoptosis in HUVEC assessed as phosphorylated Akt level at 10 uM after 24 hrs by Western blotting. The series is classed as functional, cell-based. Conditions: Homo sapiens. In outline: as §3
Series [28] concerns HUVEC. Nature of the series: Induction of apoptosis in HUVEC assessed as increase of Bax/Bcl-2 protein ratio at 10 uM after 24 hrs by Western blotting. The series is classed as functional, cell-based. Conditions: Homo sapiens. A digest of the protocol: as §3
Series [29] has as its system ZR-75-1. Nature of the series: Cytotoxicity against human ZR-75-1 cells expressing sigma receptor after 48 hrs by MTT assay. The series is classed as functional, cell-based. To be noted: ZR-75-1, 48 h. In outline: as §1
The subject of series [30] is B16-F10. Nature of the series: Cytotoxicity against mouse B16F10 cells expressing sigma receptor after 48 hrs by MTT assay. It is filed as functional, cell-based. Conditions: B16-F10, 48 h. In outline:
as §1

In series [31] the test system is MCF7. Nature of the series: Cytotoxicity against human MCF7 cells expressing sigma receptor after 48 hrs by MTT assay. The series is classed as functional, cell-based. To be noted: MCF7, 48 h. In outline:
as §1

Series [32] has as its system MDA-MB-231. Nature of the series: Cytotoxicity against human MDA-MB-231 cells expressing sigma receptor after 48 hrs by MTT assay. The series is classed as functional, cell-based. Conditions: MDA-MB-231, 48 h. In outline:
as §1

Series [33] concerns COS-1. Nature of the series: Cytotoxicity against african green monkey COS1 cells expressing sigma receptor after 48 hrs by MTT assay. It is filed as cell-based. To be noted: Chlorocebus aethiops, COS-1, 48 h. A digest of the protocol:
as §1

For series [34], the system named is HEK293. Kind of series: Cytotoxicity against human HEK293 cells expressing sigma receptor after 48 hrs by MTT assay. Conditions: HEK293, 48 h. It is filed as cell-based. In outline:
as §1

For series [35], the system named is MCF7. Nature of the series: Cytotoxicity against sigma receptor depleted human MCF7 cells assessed as cell viability at 10 uM after 48 hrs by MTT assay in presence of siRNA treated for 4 hrs before compound challenge.

In the case of `CCCCCCCCCCCC[N+](C)(CCCCCCCCCCCC)CC(=O)NCCC(=O)OC1(c2ccc(Cl)cc2)CCN(CCCC(=O)c2ccc(F)cc2)CC1`, the outcome in series [1] and in series [2] was Active.

As for `CCCC[N+](C)(CCCC)CC(=O)NCCC(=O)OC1(c2ccc(Cl)cc2)CCN(CCCC(=O)c2ccc(F)cc2)CC1`, the outcome in [1] and in series [2] was Active.

Take `CCCCCCCCCCCCCCCC[N+](C)(CCCCCCCCCCCCCCCC)CC(=O)NCCC(=O)OC1(c2ccc(Cl)cc2)CCN(CCCC(=O)c2ccc(F)cc2)CC1`: the outcome in [1] and in series [2] was Active.

As to `O=C(CCCN1CCC(O)(c2ccc(Cl)cc2)CC1)c1ccc(F)cc1` [HALOPERIDOL], the Activity is recorded as 0.07% in series [3]; 0.18% in [4]; 0.11% in series [5]; 97.66% in [6]; 0.09% in series [7]; 1.74% in series [8]. Moreover, the Activity was determined as 0.51% in series [9]; 1.58% in [10]; 97.17% in series [11]; 0.95% in series [12]; 0.29% in series [13]; 0.17% in [14]. Further, the figures for the Activity in series [16] and in series [17] were 0.16% and 0.11%, respectively. For the same molecule, the result in [1] and in series [2] was Active. The viability at 24 h, 5 µM in series [15] and in series [18] was 99.6% throughout.

Broadly, the IC50 is the concentration at which inhibition is half-maximal. Regarding `CCCCCCCC[N+](C)(CCCCCCCC)CC(=O)NCCC(=O)OC1(c2ccc(Cl)cc2)CCN(CCCC(=O)c2ccc(F)cc2)CC1.[Cl-]`, the Activity amounted to 0.14% in series [3]; 0.15% in [4]; 0.14% in [5]; 47.43% in [6]; 14.35% in [7]; 33.2% in [8]. The Activity amounted to 5.02% in series [9]; 1.03% in series [10]; 41.47% in series [11]; 53.41% in series [12]; 4.1% in series [13]; 0.12% in [14]. For the same molecule, the Activity came to 0.06% in series [16] and 0.11% in series [17]. In addition, the outcome in series [19], in series [20], in series [21], in series [22], in series [23] and in series [24] was Active. The result in series [25], in [26], in [27], in series [28], in series [1] and in [2] was Active. The IC50 in series [29] turned out to be 2500 nM; in series [30], 2500 nM; in [31], 2500 nM; in series [32], 2500 nM; in [33] it was 7 µM; in [34], 7 µM. The viability at 24 h, 5 µM in [15] came out at 99.7%; in series [18] it was 99.6%. Further, the viability at 10 µM in series [35] was found to be 25%.
